# Screens as filed in PubChem.
# Hits are enriched below; roughly 4.8% of the tested compounds scored in any of these assays.
# CSC inhib = blocks cancer stem cells; cancer stem cell-like cells viability, luminescence; inhibition, % at 7.5 µM; actives 1.1% (n = 300,000); in the data active = inhibition above about 75%; inconclusive = no clear call, values can overlap the other calls; tested in HMLE shEcad cells
# T cruzi repl = blocks replication of Trypanosoma cruzi. actives 1.4% (n = 300,000). T. cruzi beta-gal in NIH3T3, luminescence, 90 h. inhibition, % (test concentration not listed);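 active = mean inhibition across valid replicates above about 55%, limit read from the data; inconclusive = mean below that limit but half or more replicates reach it; inactive = mean below it, under half of replicates reach it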;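 also: signal also drops with host cell toxicity which is not excluded here; 0% = plate median of DMSO wells and 100% = zero luminescence signal; higher percent means less beta-gal luminescence so fewer parasites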
#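 assay system = mouse NIH/3T3 fibroblasts infected with β-gal-expressing T. cruzi Tulahuen C4 | input = 5,000 NIH/3T3 host cells per well | buffer or medium = DMEM plus 2% FBS | timing = 3 h host attachment, then at least 90 h co-culture | measured by = GalScreen luminescence, 60 min | evaluation = luminescence reflecting intracellular parasite burden, expressed as percent inhibition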
# Mot1-301 SUMO = blocks SUMOylation pathway, rescuing yeast Mot1-301 growth | growth rescue, % at 18.8 µM | S. cerevisiae Mot1-301 growth rescue, ATP luminescence, 38.5C; percent above DMSO median, 100 means doubled | actives 1% (n = 320,000);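 active = every valid replicate shows activation above 250% relative to neutral control wells; inactive = the rest, any valid replicate at or below 250%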;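 also: OY570 slx delta 5 strain wells were the positive control but not used for scaling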
# Efflux pump inh = antifungal efflux pump inhibition, Nile Red retention; S. cerevisiae Candida pump triplex; inhibition, % at 10 µM; actives 0.44% (n = 330,000); AID 485275;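 active = plate passing quality check with inhibition over a set limit, or well fluorescence over plate mean plus 4 SD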;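 also: Nile Red retained in pooled yeast measured as flow cytometry median fluorescence; 0% = buffer negative control and 100% = Enniatin B positive control; higher means more Nile Red kept so more efflux inhibition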
# Beta cell apopt = beta cell apoptosis inhibition; INS-1E cytokine-induced death, ATP luminescence, 48 h; percent of positive-control rescue, neutral wells zero; protection from apoptosis, % (test concentration not listed); actives 0.8% (n = 300,000); AID 435005;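 active = Every replicate reaches about 75%, or at least half do and their mean reaches it too, limit read from the data; inconclusive = At least half of replicates reach the limit but their mean does not; inactive = Under half of replicates reach the limit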;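 also: 0% = cytokine-treated negative control wells and 100% = positive control rescue; higher means more ATP so stronger rescue from cytokine killing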
# WT yeast gro inh = growth inhibition of WT yeast, mitochondrial fusion screen; inhibition, % at 10 µM; mitochondrial fusion phenotypic screen, WT strain; AID 1362; actives 2.1% (n = 190,000); in the data active = inhibition above about 58%; tested in S. cerevisiae
# The depositor's hits bear a star; ? = inconclusive; . = no result given.
SMILES,CSC inhib,T cruzi repl,Mot1-301 SUMO,Efflux pump inh,Beta cell apopt,WT yeast gro inh
C[C@H]1O[C@@H](OC2CC[C@]3(C=O)[C@H]4CC[C@]5(C)[C@@H](C6=CC(=O)OC6)CC[C@]5(O)[C@@H]4CC[C@]3(O)C2)CC2OC(C)(C)OC21 (stereo not given in full),101*,-9,39,0,-2,.
CCc1cc(=O)oc2c(C)c(OCC(=O)N3C[C@H]4C[C@@H](C3)c3cccc(=O)n3C4)ccc12,-2,-5,7,0,.,.
C=C[C@H]1CN2CC[C@H]1C[C@H]2[C@H](O)c1ccnc2ccccc12,-7,.,7,0,-1,.
O=C(COc1ccc2ccc(=O)oc2c1)N1CCC(C(=O)O)(c2ccccc2)CC1,-7,-7,16,0,-5,.
O=[N+]([O-])c1ccc(CNCCc2ccccc2)cc1,-10,59*,11,0,1,.
O=C(/C=C/c1ccc(F)cc1)NC(=S)N1C[C@H]2C[C@H](C1)c1cccc(=O)n1C2,4,-3,23,0,-1,.
Fc1ccc(CCNCc2ccc(Cl)c(Cl)c2)cc1,31,67*,-28,0,-3,71
C=C1[C@H]2CC[C@H]3[C@]4(C)C[C@H](O[C@@H]5OC(CO)[C@@H](OSOOO)[C@H](OS(=O)(=O)O)[C@H]5OC(=O)CC(C)C)C[C@@H](C(=O)O)[C@H]4CC[C@]3(C2)[C@H]1O (stereo not given in full),-19,.,-8,0,-9,.
CCN(CC)c1ccc(CNCCc2ccc(F)cc2)cc1,52,53,-13,0,12,5
N=C1c2ccccc2CN1c1ccc(F)c([N+](=O)[O-])c1,-8,-6,137,0,3,.
Cc1ccc(-c2cc(-c3ccc(C)cc3)[n+](-c3ccc(C(=O)[O-])cc3)c(-c3ccc(C)cc3)c2)cc1,17,41,20,0,98*,.
COC(=O)C1=C(c2ccc(C(C)=O)cc2)C[C@@H]2CC[C@H]1N2C(=O)NC(C)C,-3,.,1,0,-1,.
C[C@]12CCC3C(CC[C@H]4C[C@H](O)CC[C@]34C)C1CCC2=O (stereo not given in full),-1,.,-2,0,-3,.
CN1[C@@H]2CC[C@H]1CC(OC1c3ccccc3CCc3ccccc31)C2 (stereo not given in full),33,.,-4,0,.,.
COc1ccc(CNCCc2c(C)[nH]c3ccc(OC(F)(F)F)cc23)c(OC)c1,16,59*,2,0,88*,.
COc1ccccc1C1=NCc2nnc(C)n2-c2ccc(Cl)cc21,-21,-5,-11,0,2,1
C=C(C)[C@@]12OC3(c4ccccc4)O[C@@H]1C1[C@@H]4O[C@]4(CO)[C@@H](O)[C@]4(O)C(=O)C(C)=C[C@H]4[C@@]1(O3)[C@H](C)[C@H]2OC(=O)/C=C/C=C/c1ccccc1 (stereo not given in full),6,57*,-16,0,3,.
CC(C(=O)Nc1ccc(Br)cc1C(=O)c1ccccc1)N1CCCCC1 (stereo not given),-18,0,-10,0,3,.
CN1c2ccc([N+](=O)[O-])cc2CC2(C(=O)NC(=O)N(c3ccccc3)C2=O)C1c1ccccc1 (stereo not given),13,72*,8,0,13,-7
NCCc1ccc(OCc2ccccc2)c(OCc2ccccc2)c1,106*,.,9,0,9,.
CC(C)Oc1cc(-n2c(=S)[nH]c3ccccc3c2=O)c(Cl)cc1Cl,-20,7,28,0,.,60*
COc1c(/C=C2/C(=O)NC(=O)N(C)C2=O)c(CCN(C)C(=O)c2ccccc2)cc2c1OCO2,-1,-6,-15,0,8,.
Cc1ccc(-c2cc(-c3ccccc3)cc(-c3ccccc3)[n+]2-c2ccccc2)cc1,25,49,7,0,121*,.
C/C(=N\N1CCCCCC1)c1c(O)n(-c2ccccc2)c(=O)[nH]c1=O,-13,7,-13,0,8,-5
Oc1cccc2nc3ccccc3nc12,6,-11,-9,0,1,.
SMILES,CSC inhib,T cruzi repl,Mot1-301 SUMO,Efflux pump inh,Beta cell apopt,WT yeast gro inh
COc1ccc(C(CNC(=O)c2ccc3c(c2)CCC3)N(C)C)cc1 (stereo not given),4,-3,-21,0,-10,.
N#C/C=C/C#N,-2,.,93,0,-3,.
C[C@]12CC[C@H]3[C@@H](CC[C@]4(O)C[C@@H](O)CC[C@]34C=O)[C@@]1(O)CC[C@@H]2C1=CC(=O)OC1,101*,.,-4,1,0,.
Cc1ncc2n1-c1ccc(Cl)cc1C(c1ccccc1F)=NC2,.,.,.,0,.,.
C[C@H]1O[C@@H](O[C@H]2[C@@H](O)C[C@H](O[C@H]3[C@@H](O)C[C@H](O[C@H]4CC[C@@]5(C)[C@H](CC[C@@H]6[C@@H]5CC[C@]5(C)[C@@H](C7=CC(=O)OC7)CC[C@]65O)C4)O[C@@H]3C)O[C@@H]2C)C[C@H](O)[C@@H]1O,.,.,.,.,.,-3
CC[C@H]1C2C[C@H]3[C@@H]4N(C)c5ccccc5C45C[C@H](C2[C@H]5O)N3[C@@H]1O (stereo not given in full),-5,.,3,0,2,.
COc1ccc(OCC(=O)N2CCCC(N3CCN(c4ccccc4C)CC3)C2)cc1 (stereo not given),-12,16,-1,0,-4,.
COC(=O)C1=C(c2c(C)noc2C)C[C@@H]2CC[C@H]1N2C(=O)NC1CCCCC1,-25,.,-3,0,-2,.
CCCCN=C[C@]12CCC(O)CC1(O)CCC1[C@@H]2CC[C@]2(C)[C@H](C3C=CC(=O)O3)CCC12O (stereo not given in full),99*,2,48,0,-10,.
CCCCC(CC)CNCC(O)c1ccccc1 (stereo not given),1,78*,-33,0,5,11
CCc1ccc(C(=O)C23CN4CN(CN(C4)C2)C3)cc1,4,-6,351*,0,-2,-18
COc1ccc(C(c2ccc(OC)cc2)C(Cl)(Cl)Cl)cc1,33,.,127,0,-1,.
O=C1NC(=S)NC(=O)C1=Cc1ccc(Br)s1,19,-24,-28,0,3,.
COc1cc(OC)c(OC)cc1CNCCc1ccc(F)cc1,-9,63*,110,0,-5,.
CC(C)c1ccc(N2C(=O)NC(=O)/C(=C/C=C/c3ccco3)C2=O)cc1,98*,2,2,0,65,-7
O=C1NC(=O)N(Cc2ccc(F)cc2)C(=O)/C1=C\C=C\c1ccco1,13,-57,.,0,-2,.
COc1cc2ccccc2cc1C(=O)Nc1ccc(Cc2ccncc2)cc1,97*,62*,-26,0,32,50
Fc1ccc(C(OCCN2CCN(CCCc3ccccc3)CC2)c2ccc(F)cc2)cc1,98*,36,-11,0,102*,.
Cc1cc(C)cc(N2C(=O)NC(=O)/C(=C\C=C\c3ccco3)C2=O)c1,17,-3,93,0,14,8
Cc1cc(C)cc(NC2=NCCCS2)c1,-17,-5,9,0,1,2
CC/C(=N\Nc1ccccc1)c1c(O)n(-c2ccc(OC)cc2)c(=O)[nH]c1=O,76*,.,184,0,2,.
O=C1NC(=O)C(=Cc2coc3ccccc3c2=O)C(=O)N1,.,-8,50,0,-6,10
Nc1ccc(CCN2CCN(c3cccc(C(F)(F)F)c3)CC2)cc1,95*,15,161,0,-2,.
